The source of these data is ChEMBL document CHEMBL4513216, “Probing the Open Global Health Chemical Diversity Library for Multistage-Active Starting Points for Next-Generation Antimalarials” (ACS Infect Dis, 2020).

The nature of this data set: Toxicity liver stage against HepG2, at 10uM. The class given is cell-based. Details: test concentration 10 uM, cell line HepG2-A16-CD81EGFP. The conditions noted are these: human, HepG2-A16-CD81EGFP cells; read-out: INHIBITION
In a few lines:
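Uninfected HepG2-A16-CD81EGFP cells, 3 × 10^3 per well, 1536-well, plated on prespotted compound at 10 μM final, parasite-free screening media added to match infected plates; puromycin 10 μM positive, DMSO 0.5% negative; run in parallel with 48 h PbLuc assay at 37 °C, 5% CO2; viability by CellTiter-Glo luminescence, normalized to controls.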
For the compound `O=C(O)C1CCCN1c1nc(-c2ccc(Cl)c(Cl)c2)cc(C(F)(F)F)n1` (stereo unspecified), the cytotoxicity at 10 µM was 32.1%.

As for `c1cc(-c2ccc3c(c2)C2(CCNCC2)CC3)ccn1`, the cytotoxicity at 10 µM was determined as 56.9%. The value for `O=C(NCC1CC1)C12CC(CN1Cc1nccs1)C2` was -4.6%; that for `O=C([C@H]1C[C@H]2OCC[C@H]2N(CC2CC2)C1)N1CCCC1` was -0.542%; that for `CC(C)c1nnc2ccc(N3CCC(C(=O)Nc4nccs4)CC3)nn12` was 42.6%.

Take `CCC1=NC(SCC(=O)c2ccccc2)c2cc(CC)sc2N1` (stereo unspecified): the cytotoxicity at 10 µM was -12.5%. Take `Cc1cc2c(cc1Cl)C=CC1(CCN(CC(=O)NC3CCCC3)CC1)O2`: the cytotoxicity at 10 µM is 17%. The value for `CCOc1ccc(CN2CCCC(c3cc4ncccc4[nH]3)C2)cc1` (stereo unspecified) was 1.18%. On to `Cc1ccc(Oc2c(F)cccc2OC[C@@H](N)CC(C)C)cc1`, for which the cytotoxicity at 10 µM is -8.94%. On to `Cc1cc2c(=O)n3c(nc2s1)CCN(C(=O)c1sc(C)nc1C)CC3`, for which the cytotoxicity at 10 µM was -0.579%. The value for `Cc1cc(N(C)CC2COc3ccccc3O2)nc(N)n1` (stereo unspecified) was 17.6%; that for `Cc1noc(C)c1C(=O)N(C)C(C)c1cccnc1` (stereo unspecified) was 0.363%; that for `CCn1nc2c(cc1=O)CN(c1ncnc3sccc13)CC2` was 47.5%. The value for `O=C(Nc1ccncc1)NC1CCN(c2ccccc2OC(F)F)C1` (stereo unspecified) was 15.6%; that for `N#Cc1c(Cl)nsc1NCc1ccnc(OCC(F)(F)F)c1` was 12.5%; that for `CC(Cn1ccnc1)NC(=O)N(C)Cc1ccco1` (stereo unspecified) was -0.687%. The value for `CCCC1CCCN(C(=O)Nc2cccnc2OC)CC1` (stereo unspecified) was 4.52%. On to `Fc1ccc(CN2CCCC2Cn2cncn2)c2ncccc12` (stereo unspecified), for which the cytotoxicity at 10 µM came to 11.7%. The value for `CCNC(=O)CN(CC)C(=O)Cc1csc(C(C)C)n1` was 1.29%; that for `CNC(=O)Cc1nc(CNc2ccc(SC)c(F)c2)cs1` was -1.99%; that for `Cc1ccc(-c2ncc(CNc3cnccc3CO)s2)cc1` was -7.65%.

As to `CC(Nc1ccc(F)cc1)c1nnnn1-c1ccccc1` (stereo unspecified), the cytotoxicity at 10 µM came to 1.81%. The value for `Cc1nc(CN2CCCC(Nc3ncnc4ccsc34)C2)no1` (stereo unspecified) was 42.2%; that for `Cc1n[nH]cc1CNc1ccc2c(c1)CN(C(=O)OC(C)(C)C)CC2` was 14.9%; that for `CC(=O)N1CCC(c2nc3ccc(-c4cccc(F)c4)cn3n2)CC1` was 12.4%. The value for `O=C1CO[C@@H]2CN(S(=O)(=O)c3ccc(F)cc3)C[C@H]2N1` was 4.59%. The value for `O=C(N1CCCC1)N1C[C@@H]2CN(Cc3ccoc3)CCO[C@@H]2C1` was -76.7%. `Cc1ncc(-c2ccnc(NCCO)n2)c(C2CCCCC2)n1`: the cytotoxicity at 10 µM is -11%. The value for `CCc1ccc(-c2ncc3c(n2)N(C)CCN(CCN(C)C)C3=O)cc1` was -9.52%; that for `CCC(Nc1nc(C)nc2onc(C)c12)c1cccs1` (stereo unspecified) was 52.4%.

Consider `CCCc1nnc(N2CCC(N3CCCC3)CC2)o1`, for which the cytotoxicity at 10 µM was -16.3%.

Turning to `Cc1nonc1-c1nc(C(C)C)nn1-c1ccc2c(c1)OCO2`, the cytotoxicity at 10 µM is -6.9%.

As to `COCCC1(C(=O)O)CCCN(C(=O)c2cc(F)ccc2OC)C1` (stereo unspecified), the cytotoxicity at 10 µM is -11.4%. The value for `CN1CCCC2(CC1)CCN(C(=O)CCc1ccccc1F)CC2` was -5.95%; that for `CN(Cc1ccc(-n2cccn2)cc1)c1cc(N)nc(N)n1` was 86.7%; that for `O=C(O)[C@@H]1CN(C(=O)Cc2ccccc2Cl)C[C@H]1C1CC1` was 9.53%.

In the case of `Cc1ccc2cc(C3(O)CCN(C(=O)CSC(C)C)CC3)ccc2n1`, the cytotoxicity at 10 µM amounted to 22%.

Consider `CCN1CCCC1CN(Cc1ccon1)CC1CCN(CCOC)CC1` (stereo unspecified), for which the cytotoxicity at 10 µM is -0.525%.

As to `Cc1cc(NCc2cc(C)oc2C(F)(F)F)n2nc(C)cc2n1`, the cytotoxicity at 10 µM was 49.1%. As to `Cc1cc(NCc2cc3n(n2)CCCN(C(=O)C2CCC2)C3)nc(N)n1`, the cytotoxicity at 10 µM was -146%. The value for `COc1ccc(OC)c(C2CCN(c3ccc4cc[nH]c4n3)C2)c1` (stereo unspecified) was -1.6%. The value for `CCCc1nc(C)c(CNc2nc(C)nc3onc(C)c23)s1` was 1.6%. The value for `CCSc1ncc(CN2CCC(O)(CN3CCOCC3)C(C)(C)C2)cn1` (stereo unspecified) was 7.49%. As to `COc1cccc(-c2noc3c2CN(c2nc(C)ncc2C)CC3)c1`, the cytotoxicity at 10 µM was 45.1%. The value for `COC(=O)N1CCCCC1C(=O)N1CCN(c2cccnc2)CC1` (stereo unspecified) was -10.6%.

Regarding `O=C1[C@@H]2CN(Cc3cc4ccccc4o3)C[C@]2(C(=O)O)CN1CC1CC1`, the cytotoxicity at 10 µM is -5.22%. The value for `CC1CCN(CCCNC(=O)c2ccc(N(C)S(C)(=O)=O)cc2Cl)CC1` was -0.488%. The value for `CCc1ccc(C2CC(=O)Nc3c2c(=O)[nH]n3C(C)C)cc1` (stereo unspecified) was -6.87%. Turning to `CN(C)C(=O)c1ccc(C2CCCN2C(=O)c2cccc3c2OCC3)s1` (stereo unspecified), the cytotoxicity at 10 µM was 4.1%. The value for `COc1cccc(CCC2CCCN(C(=O)c3n[nH]c4c3CCC4)C2)c1` (stereo unspecified) was 4.48%. The value for `COc1ccccc1CN(C)c1nccc(-c2cn(C)nc2C)n1` was 53.8%; that for `O=C(c1ccc(C2CCCO2)s1)N1CCN(c2ccccc2F)CC1` (stereo unspecified) was -15.1%. The value for `CC(C)OCc1ccc(CNc2cncc(-n3cccn3)n2)cc1` was 43.8%. As to `Cc1nc(CN2CCCC2c2noc(C3CC3)n2)nc2ccccc12` (stereo unspecified), the cytotoxicity at 10 µM is -19%. The value for `CCCc1ccc(S(=O)(=O)Nc2ccc(=O)n(C)c2)cc1` was 43.5%; that for `CNc1cc2c(nn1)CCN(C(=O)c1cc(C)n(C3CC3)c1C)C2` was -14.4%. The value for `Cc1cc(C)n(CC2CN(Cc3nc4ccccc4s3)CCO2)n1` (stereo unspecified) was 3.93%; that for `COc1ccccc1OCCN1CCCCC1Cn1cncn1` (stereo unspecified) was -32.7%. With `CC1CCCN(Cc2csc(-c3ncccn3)n2)CC1` (stereo unspecified), the cytotoxicity at 10 µM came out at 2.73%. For `CC(C)Cc1noc(CN2CCN(CCOc3ccc(Cl)cc3)CC2)n1`, the cytotoxicity at 10 µM was found to be 24%. The value for `Cc1ccc(O)c(CN(CCCn2ccnc2)Cc2ccc(C)s2)c1` was -25.8%; that for `O=C(O)CCC(=O)N1CCN(CC2CC2)c2ncccc2C1` was -101%; that for `Fc1ccc(CN2CCC3(CC2)CN(c2ccccn2)CCO3)cc1` was -0.359%. The value for `O=C(NC1CCC1)[C@@H]1C[C@@H]2CCN(CCc3ccccc3)C[C@H]2O1` was -72.7%.

For the compound `O=S1(=O)c2ccccc2C2(CCN(Cc3ccccc3)C2)N1CC1CC1` (stereo unspecified), the cytotoxicity at 10 µM was determined as 16.3%. The value for `Cc1csc(NC(=O)c2cnc(C3CCCN3)cn2)n1` (stereo unspecified) was -41%. The value for `Cc1ccc(O[C@@H]2C[C@H]3CN(c4ncc(F)cn4)CCN3C2)cc1` was 35.3%. The value for `Fc1cccc(N2CCCC3(CN(Cc4ccco4)CCO3)C2)c1` (stereo unspecified) was -63.5%. As for `Cc1ccc(CN2CCOC3(CCCN(c4cccc(F)c4)C3)C2)o1` (stereo unspecified), the cytotoxicity at 10 µM is -70%.

For the compound `CN(C)CCN1C2(CCN(Cc3nccs3)C2)c2ccccc2S1(=O)=O` (stereo unspecified), the cytotoxicity at 10 µM is -71.8%.

Turning to `CC(C)C[C@H](N)C(=O)N1CCSc2ccccc2C1`, the cytotoxicity at 10 µM was determined as 0.318%.
